This note sets out measurements from ChEMBL document CHEMBL3870332, “Development of pharmacophore models for small molecules targeting RNA: Application to the RNA repeat expansion in myotonic dystrophy type 1” (Bioorg Med Chem Lett, 2016).

The source made the active and inactive calls. The calls are words filed in the database; no cut-off is given here.

A short description of data set [1]: Cytotoxicity against human HeLa cells expressing DM1 assessed as reduction in cell viability at 100 uM measured after 24 hrs by WST-1 assay. It is filed as toxicity, cell-based.
A short description of data set [2]: Binding affinity to biotinylated-r(CUG)12 RNA (unknown origin) assessed as disruption of r(CUG)12/His6-tagged MBNL1 complex at 50 uM incubated for 15 mins by TR-FRET assay. In a few lines: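 TR-FRET disruption of a preformed r(CUG)12–MBNL1 complex, method as described previously; each compound screened at a single 50 µM concentration.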
(In general: Time-resolved FRET reads energy transfer from a long-lived donor to a nearby acceptor.)

The nature of data set [3]: Binding affinity to AT hairpin DNA (unknown origin) measured after 30 mins by fluorescence analysis.
Data set [4] can be described thus: Binding affinity to tRNA (unknown origin) measured after 30 mins by fluorescence analysis.
Data set [5] concerns HeLa. As to the kind of experiment: Binding affinity to r(CUG)960 RNA (unknown origin) expressed in human HeLa cells co-expressing cTNT mini-gene assessed as reduction in deregulated cTNT exon5 alternative splicing at 10 uM measured after 20 to 24 hrs by RT-PCR analysis. The format is cell-based.
Data set [6] has as its system HeLa. As to the kind of experiment: Binding affinity to r(CUG)960 RNA (unknown origin) expressed in human HeLa cells co-expressing cTNT mini-gene assessed as reduction in deregulated cTNT exon5 alternative splicing at 100 uM measured after 20 to 24 hrs by RT-PCR analysis. The format is cell-based.
For data set [7], the system named is C2C12. As to the kind of experiment: Binding affinity to r(CUG)800 RNA (unknown origin) expressed in mouse C2C12 cells assessed as increase in nucleocytoplasmic transport of mRNA at 12.5 to 50 uM measured after 20 to 24 hrs by luciferase reporter gene assay. The format is cell-based. In a few lines:
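Run in C2C12 cells expressing a luciferase-encoding mRNA carrying 800 CUG repeats in the 3′ UTR. Nucleocytoplasmic export is read as luciferase turnover of a pro-luminescent substrate. Compounds tested at 50, 25 and 12.5 µM.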
For orientation: Reporter assays use an easily measured gene product as a stand-in for the process of interest.

Data set [8] can be described thus: Binding affinity to r(CUG)2 RNA (unknown origin) measured after 5 mins by fluorescence analysis.
Data set [9] can be described thus: Binding affinity to r(GC)20 RNA (unknown origin) measured after 5 mins by fluorescence analysis.
The subject of data set [10] is C2C12. As to the kind of experiment: Effect on luciferase expression in mouse C2C12 cells at 12.5 to 50 uM measured after 20 to 24 hrs by luminescence assay. It is filed as functional, cell-based. In a few lines: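 Counterscreen in the same C2C12 luciferase line without CUG repeats, used to flag compounds that enhance luciferase translation non-specifically. Compounds tested at 50, 25 and 12.5 µM.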

For data set [11], the system named is HeLa. The experiment in a line: Increase in DMPK transcript level in human HeLa cells co-expressing DM1/DMPK and cTNT mini-gene at 100 uM measured after 20 to 24 hrs by RT-qPCR method. The format is functional, cell-based. A general note: Real-time PCR tracks product formation cycle by cycle.

One may read the Kd as the constant that tells how readily two partners part at equilibrium. Read a high Kd as lower affinity. Turning to `O=C(Nc1ccc(NC(=O)c2ccc(F)cc2)nc1)c1ccncc1`, the results for the Activity result in [1] and in [2] were “Non-Toxic” and over 20%, respectively. Further, the dissociation constant (Kd) in data set [3] was over 50 µM; in data set [4], over 50 µM; in data set [8], 4.6 µM; in [9], over 30 µM. The result with HeLa [5], in the data set on HeLa [6] and with C2C12 [7] was Active.
Take `O=C(Nc1ccc2c(c1)C(=O)N(c1ccccc1)C2=O)c1ccco1`: the Activity in data set [2] was over 20%. In addition, the result with C2C12 [10] and with C2C12 [7] was Active.
With `Cc1c(C(=O)Nc2ccccn2)sc2nc(-c3ccccc3)cn12`, the Activity in [2] was over 20%. The outcome with C2C12 [10] and with C2C12 [7] was Active.
As to `O=C(Nc1ccc(-c2nc3ccccc3[nH]2)cc1)c1cccnc1`, the Activity in data set [2] is over 20%. Besides, the outcome in the data set on C2C12 [10] and with C2C12 [7] was Active.
Take `O=C(Nc1ccc2[nH]c(-c3ccc(F)cc3)nc2c1)c1ccncc1`: the Activity result in [1] was “Non-Toxic”; in data set [2], over 20%. For the same compound, the result with HeLa [6] and with C2C12 [7] was Active.
As for `Nc1ccc(-c2nc3ccc(-c4nc5ccc(N)cc5[nH]4)cc3[nH]2)cc1`, the Activity in data set [2] is over 20%.
As for `O=C(Nc1ccccn1)c1cccc(OCc2cscn2)c1`, the figures for the Activity entry in [1] and in [2] were “Non-Toxic” and over 20%, respectively. Further, the outcome in the data set on HeLa [11], in the data set with HeLa [5], with HeLa [6] and in the data set with C2C12 [7] was Active.
